CAL PDZ FP-1: inhibitors of human CAL PDZ peptide binding. purified CAL PDZ, TMR-peptide fluorescence polarization, 1 h. AID 602252. Q9HD26. actives 0.92% (n = 300,000). inhibition, % at 24.9 µM;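 active = mean inhibition of at least 30% with at least half of replicates also reaching 30%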;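 note: 0% = DMSO neutral control and 100% = excess unlabeled competitor peptide PRC23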
ARNT TACC3 PPI: disruptors of human ARNT/TACC3 interaction | AlphaScreen His-ARNT PAS-B/GST-TACC3 binding, luminescence; TACC3 fragment carries E629A point mutation | inhibition, % at 9.99 µM | actives 0.66% (n = 390,000);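 active = mean inhibition of replicates at least 50% and at least half of replicates each reaching 50%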;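 note: 0% = complete ARNT plus TACC3 wells and 100% = ARNT alone without TACC3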
CAL PDZ FP-2: inhibitors of human CAL PDZ peptide binding; inhibition, % at 20 µM; Q9HD26; purified CAL PDZ, TMR-peptide fluorescence polarization, 1 h; AID 504414; actives 0.02% (n = 330,000);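 active = highest replicate inhibition of at least 40%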;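 note: plate controls were DMSO neutral control wells for no effect and unlabeled competitor peptide control wells for full effect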
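Control set: unlabelled peptide and DMSO controls / Material: purified CerCALP PDZ construct / Timing: 1 h incubation at room temperature before polarization reading / Doses: 20 µM, one dose / Detection: fluorescence polarization (mP)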
The depositor's hits bear a star. In the library only some 1.2% were active in any assay of this set; here they are far more common.

Results for CCNC(=O)C[C@H]1CC[C@H]2[C@@H](COC[C@@H](O)CN2S(=O)(=O)c2ccc(Oc3ccccc3)cc2)O1 ?
ARNT TACC3 PPI: 0.1

Results for COc1ccc(S(=O)(=O)Nc2ccc3c(c2)C(=O)N([C@@H](C)CO)C[C@H](C)[C@@H](CN(C)C(=O)Nc2ccccc2)O3)cc1 ?
ARNT TACC3 PPI: 2.0

How did CO[C@@H]1CC[C@@H]2CCOc3c(C#N)cccc3C(=O)N(C)C[C@@H](C)C(=O)N(C)C[C@H]1O2 do in these assays?
ARNT TACC3 PPI: -1.1

What do the screens show for `O=C(NCc1cccs1)c1cc(-c2ccccc2)on1`?
CAL PDZ FP-1: -2.4; ARNT TACC3 PPI: -6.8; CAL PDZ FP-2: -2.8

Results for COc1cccc(/C=N/n2c(N)c(S(=O)(=O)c3cccs3)c3nc4ccccc4nc32)c1 ?
CAL PDZ FP-1: 1.3; ARNT TACC3 PPI: -4.1; CAL PDZ FP-2: -0.6

What do the screens show for `Cc1ccc(S(=O)(=O)N(C)C[C@H]2OCc3ccccc3-c3ccccc3C(=O)N([C@H](C)CO)C[C@H]2C)cc1`?
ARNT TACC3 PPI: 9.6

Results for O=C(Nc1ccccc1)N1CCCCN2[C@H](CO)[C@H](c3ccc(-c4ccccc4)cc3)[C@@H]2C1 ?
ARNT TACC3 PPI: -4.2

What do the screens show for `CO[C@H]1CC[C@H]2CCOc3c(C#N)cccc3C(=O)N(C)C[C@H](C)C(=O)N(C)C[C@H]1O2`?
ARNT TACC3 PPI: -2.8

What do the screens show for `C/C=C/c1ccc([C@@H]2[C@H](CO)N(Cc3ccccn3)[C@H]2CNC(=O)CC)cc1`?
ARNT TACC3 PPI: 30.0*

How did O=C(COC(=O)c1ccc([N+](=O)[O-])o1)NCCc1ccccc1 do in these assays?
ARNT TACC3 PPI: 44.3; CAL PDZ FP-2: -1.8

Results for CN1CC(c2ccccc2)Oc2ccccc2C1=S (stereo not drawn) ?
CAL PDZ FP-1: 66.6*; ARNT TACC3 PPI: 4.9; CAL PDZ FP-2: -0.1

Results for COc1cc2c(cc1OC)-c1cc(Nc3ccc(C(=O)O)cc3)nc(=O)n1CC2 ?
CAL PDZ FP-1: -4.2; ARNT TACC3 PPI: 46.3*; CAL PDZ FP-2: -1.0

What do the screens show for `Cc1nc(SCC(=O)O)c2oc3ccccc3c2n1`?
CAL PDZ FP-1: -7.6; ARNT TACC3 PPI: 1.4; CAL PDZ FP-2: -0.5

What do the screens show for `CCNC(=O)[C@@H]1[C@@H](CO)[C@@H]2Cn3c(ccc(-c4ccccc4F)c3=O)[C@H]1N2Cc1cccnc1`?
ARNT TACC3 PPI: -18.5

How did CCOC(=O)C(Cc1ccccc1)c1ccnc2ncnn12 (stereo not drawn) do in these assays?
CAL PDZ FP-1: 34.0*; ARNT TACC3 PPI: -5.8; CAL PDZ FP-2: 0.4

What do the screens show for `CN(C)c1ccc(NC2=C(Cl)C(=O)c3ccccc3C2=O)cc1`?
CAL PDZ FP-1: 1.7; ARNT TACC3 PPI: 52.8*; CAL PDZ FP-2: 0.2

What do the screens show for `C[C@H]1CN([C@@H](C)CO)C(=O)CCCn2nncc2CO[C@@H]1CN(C)C`?
ARNT TACC3 PPI: -9.0

What do the screens show for `COC(=O)c1cn(NC(=O)c2ccc(OC)c(OC)c2)c(=O)c2ccccc12`?
CAL PDZ FP-1: -1.3; ARNT TACC3 PPI: -1.8; CAL PDZ FP-2: -0.3

What do the screens show for `COCCNC(=O)C(=O)NCC1OCCN1S(=O)(=O)c1cccs1` (stereo not drawn)?
CAL PDZ FP-1: -4.0; ARNT TACC3 PPI: -1.5; CAL PDZ FP-2: -0.7

How did Cc1c(CC(=O)N[C@@H](C)C(=O)O)c(=O)oc2cc3occ(-c4ccccc4)c3cc12 do in these assays?
CAL PDZ FP-1: -9.8; ARNT TACC3 PPI: 48.1*; CAL PDZ FP-2: -3.0

Results for COCCCNC(=O)c1ccc2c3c(onc13)-c1ccccc1C2=O ?
ARNT TACC3 PPI: 31.1*; CAL PDZ FP-2: 0.1

Results for C[C@H]1CCCCO[C@H](CN(C)C)[C@@H](C)CN([C@@H](C)CO)C(=O)c2cc(NC(=O)c3ccccc3)ccc2O1 ?
ARNT TACC3 PPI: 2.7

How did Cc1ccccc1S(=O)(=O)N[C@@H]1CC[C@H](CCn2cc(Cc3ccccc3)nn2)O[C@@H]1CO do in these assays?
ARNT TACC3 PPI: 0.9

What do the screens show for `CCOCCCNc1nc(=S)[nH]c2cc(OC)c(OC)cc12`?
CAL PDZ FP-1: -1.7; CAL PDZ FP-2: -2.9

Results for CCCNC(=O)C[C@H]1CC[C@@H]2[C@H](COc3ccc(NC(=O)COC)cc3C(=O)N2C)O1 ?
ARNT TACC3 PPI: -2.9

How did CC1(C)CC(=O)C(C=NCCN2CCNC2=O)=C(O)C1 do in these assays?
CAL PDZ FP-1: 52.2*; ARNT TACC3 PPI: -9.2; CAL PDZ FP-2: 0.3

What do the screens show for `Cc1c(CCC(=O)O)c(=O)oc2c(C)c(OCc3cc4c(cc3Cl)OCO4)ccc12`?
CAL PDZ FP-1: 94.8*; ARNT TACC3 PPI: -1.4; CAL PDZ FP-2: -3.6

What do the screens show for `CC(Nc1ccc2ccccc2c1)C(=O)N/N=C/c1ccncc1` (stereo not drawn)?
CAL PDZ FP-1: 0.3; ARNT TACC3 PPI: active; CAL PDZ FP-2: 0.7
